Laboratory results from ChEMBL document CHEMBL1138474, “Modulation of the transient receptor potential vanilloid channel TRPV4 by 4alpha-phorbol esters: a structure-activity study” (J Med Chem, 2009).
The source made the active and inactive calls. The rule behind the calls is not given here.

What was measured:
[1] = target: Transient receptor potential cation channel subfamily V member 4 (Mus musculus, UniProt Q9EPK8); experiment: (§1) Activation of mouse wild type TRPV4 expressed in HEK293 cells assessed as increase in intracellular calcium concentration; format: cell-based
Chain of Transient receptor potential cation channel subfamily V member 4 (Mus musculus, UniProt Q9EPK8) (Q9EPK8 whole entry, the tested form may be a part): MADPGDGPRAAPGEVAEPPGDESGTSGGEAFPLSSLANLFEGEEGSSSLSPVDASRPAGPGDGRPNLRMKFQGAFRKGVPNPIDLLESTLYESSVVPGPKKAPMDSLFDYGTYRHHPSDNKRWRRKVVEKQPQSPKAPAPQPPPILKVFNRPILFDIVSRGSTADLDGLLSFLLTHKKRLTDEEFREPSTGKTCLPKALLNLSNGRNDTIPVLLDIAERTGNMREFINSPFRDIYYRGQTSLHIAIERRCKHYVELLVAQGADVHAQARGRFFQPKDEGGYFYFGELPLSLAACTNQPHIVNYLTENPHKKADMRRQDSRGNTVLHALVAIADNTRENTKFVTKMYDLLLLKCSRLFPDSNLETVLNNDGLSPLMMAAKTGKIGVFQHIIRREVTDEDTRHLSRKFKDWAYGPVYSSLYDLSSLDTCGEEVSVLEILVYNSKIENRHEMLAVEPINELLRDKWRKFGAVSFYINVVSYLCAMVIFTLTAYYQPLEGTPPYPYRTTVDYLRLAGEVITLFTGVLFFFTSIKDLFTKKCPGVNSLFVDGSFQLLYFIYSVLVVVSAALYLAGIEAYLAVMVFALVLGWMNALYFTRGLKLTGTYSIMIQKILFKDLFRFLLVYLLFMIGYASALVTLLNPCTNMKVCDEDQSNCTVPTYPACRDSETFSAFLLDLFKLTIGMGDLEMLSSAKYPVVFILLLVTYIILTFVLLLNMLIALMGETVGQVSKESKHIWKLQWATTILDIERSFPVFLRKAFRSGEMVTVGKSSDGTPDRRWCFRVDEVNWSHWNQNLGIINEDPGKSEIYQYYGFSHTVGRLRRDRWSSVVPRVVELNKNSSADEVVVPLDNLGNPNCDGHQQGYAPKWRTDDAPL
In short: (§2)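 mTRPV4 (wild type or the Y556A, S557A or W586A TM3-4 mutant) in pCAGGS/Ires-GFP was transiently transfected into HEK293 cells and incubated overnight. GFP-positive cells on poly-L-lysine coverslips were loaded with 4 µM Fura-2 AM for 30 min at 37 °C and perfused with Krebs solution (1.5 mM CaCl2, pH 7.4). The 340/380 nm ratio (510 nm emission) gave ∆Fura-2 ratio. EC50 came from a Hill fit, >15 cells, three transfections.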

[2] = target: Transient receptor potential cation channel subfamily V member 4 (Mus musculus, UniProt Q9EPK8, Y556A); experiment: Activation of mouse TRPV4 Y556A mutant expressed in HEK293 cells assessed as increase in intracellular calcium concentration; format: cell-based; in short: as §2
Chain of Transient receptor potential cation channel subfamily V member 4 (Mus musculus, UniProt Q9EPK8, Y556A) (Q9EPK8 whole entry Y556A): as the sequence (Q9EPK8 whole entry, the tested form may be a part) above, with Y556A counted along it

[3] = target: Transient receptor potential cation channel subfamily V member 4 (Mus musculus, UniProt Q9EPK8, S557A); experiment: Activation of mouse TRPV4 S557A mutant expressed in HEK293 cells assessed as increase in intracellular calcium concentration; format: cell-based; in short: as §2
Chain of Transient receptor potential cation channel subfamily V member 4 (Mus musculus, UniProt Q9EPK8, S557A) (Q9EPK8 whole entry S557A): as the sequence (Q9EPK8 whole entry, the tested form may be a part) above, with S557A counted along it

[4] = target: Transient receptor potential cation channel subfamily V member 4 (Mus musculus, UniProt Q9EPK8, W586A); experiment: Activation of mouse TRPV4 W586A mutant expressed in HEK293 cells assessed as increase in intracellular calcium concentration; format: cell-based; in short: as §2
Chain of Transient receptor potential cation channel subfamily V member 4 (Mus musculus, UniProt Q9EPK8, W586A) (Q9EPK8 whole entry W586A): as the sequence (Q9EPK8 whole entry, the tested form may be a part) above, with W586A counted along it

HEK293 [5] = experiment: Effect on intracellular calcium level in non transfected HEK293 cells assessed as increase in fura-2 ratio; format: functional, cell-based; conditions: Homo sapiens
In short: (§3)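 GFP-negative cells from the same coverslips as the mTRPV4-transfected HEK293 cells served as untransfected controls. Cells were loaded with 4 µM Fura-2 AM for 30 min at 37 °C and perfused with Krebs solution (pH 7.4). ∆Fura-2 ratio was taken as (Rt−Rt0)/Rt0 from 340/380 nm excitation, with background subtracted.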

[6] = target: Transient receptor potential cation channel subfamily V member 4 (Mus musculus) (UniProt Q9EPK8); experiment: as §1; format: cell-based; in short: as §2
Chain of Transient receptor potential cation channel subfamily V member 4 (Mus musculus) (Q9EPK8 whole entry, the tested form may be a part): as the sequence (Q9EPK8 whole entry, the tested form may be a part) above

HEK293 [7] = experiment: Effect on intracellular calcium level in non transfected HEK293 cells; format: functional, cell-based; conditions: Homo sapiens; in short: as §3
[8] = target: Transient receptor potential cation channel subfamily V member 4 (Mus musculus) (UniProt Q9EPK8); experiment: Activation of mouse wild type TRPV4 expressed in HEK293 cells assessed as increase in intracellular calcium concentration at 1 uM in presence of TRP antagonist ruthenium red; format: functional, cell-based
In short: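 Single-cell fura-2 imaging was done on GFP-positive HEK293 cells transiently expressing mTRPV4, perfused with Krebs buffer (1.5 mM CaCl2, pH 7.4). Agonist at 1 µM was applied in the bath, and ruthenium red 1 µM was added to the extracellular solution as indicated. The read-out was the 340/380 nm ratio change. Three independent experiments were run.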

[9] = target: Transient receptor potential cation channel subfamily V member 4 (Mus musculus) (UniProt Q9EPK8); experiment: Activation of mouse wild type TRPV4 expressed in HEK293 cells assessed as outward-inward rectifying current density at 500 nM at a holding potential of 100 mV by whole cell patch-clamp assay in presence of calcium; format: cell-based
In short: (§4)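 Whole-cell patch clamp was run on mTRPV4-transfected HEK293 cells using ramps from -100 to +100 mV. Bath (mM): 150 NaCl, 6 CsCl, 1 MgCl2, 5 CaCl2, 10 glucose, 10 HEPES, pH 7.4. Pipette (mM): 20 CsCl, 100 aspartate, 1 MgCl2, 10 HEPES, 4 Na-ATP, 10 BAPTA, free Ca2+ buffered to 200 nM, pH 7.4. Agonist was added to the bath. Five cells, >2 transfections.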

[10] = target: Transient receptor potential cation channel subfamily V member 4 (Mus musculus) (UniProt Q9EPK8); experiment: Activation of mouse wild type TRPV4 expressed in HEK293 cells assessed as outward-inward rectifying current density at 500 nM at a holding potential of 100 mV by whole cell patch-clamp assay in absence of calcium; format: cell-based
In short: as §4, with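 “mV. CaCl2 was omitted from both solutions.” for “mV.”, “MgCl2,” for “MgCl2, 5 CaCl2,”, “BAPTA,” for “BAPTA, free Ca2+ buffered to 200 nM,”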

[11] = target: Transient receptor potential cation channel subfamily V member 4 (Mus musculus) (UniProt Q9EPK8); experiment: Activation of mouse wild type TRPV4 expressed in HEK293 cells assessed as increase in intracellular calcium concentration at 0.1 uM; format: cell-based
HEK293 [12] = experiment: Effect on intracellular calcium level in non transfected HEK293 cells at >10 uM; format: functional, cell-based; conditions: Homo sapiens
In short: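 GFP-negative (untransfected) HEK293 cells from the same coverslips were imaged by fura-2 ratio. Compound was applied at concentrations above 10 µM.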

[13] = target: Transient receptor potential cation channel subfamily V member 1 (Homo sapiens) (UniProt Q8NER1); experiment: Activation of TRPV1 expressed in HEK293 cells assessed as increase in intracellular calcium concentration; format: cell-based
Chain of Transient receptor potential cation channel subfamily V member 1 (Homo sapiens) (Q8NER1 whole entry, the tested form may be a part): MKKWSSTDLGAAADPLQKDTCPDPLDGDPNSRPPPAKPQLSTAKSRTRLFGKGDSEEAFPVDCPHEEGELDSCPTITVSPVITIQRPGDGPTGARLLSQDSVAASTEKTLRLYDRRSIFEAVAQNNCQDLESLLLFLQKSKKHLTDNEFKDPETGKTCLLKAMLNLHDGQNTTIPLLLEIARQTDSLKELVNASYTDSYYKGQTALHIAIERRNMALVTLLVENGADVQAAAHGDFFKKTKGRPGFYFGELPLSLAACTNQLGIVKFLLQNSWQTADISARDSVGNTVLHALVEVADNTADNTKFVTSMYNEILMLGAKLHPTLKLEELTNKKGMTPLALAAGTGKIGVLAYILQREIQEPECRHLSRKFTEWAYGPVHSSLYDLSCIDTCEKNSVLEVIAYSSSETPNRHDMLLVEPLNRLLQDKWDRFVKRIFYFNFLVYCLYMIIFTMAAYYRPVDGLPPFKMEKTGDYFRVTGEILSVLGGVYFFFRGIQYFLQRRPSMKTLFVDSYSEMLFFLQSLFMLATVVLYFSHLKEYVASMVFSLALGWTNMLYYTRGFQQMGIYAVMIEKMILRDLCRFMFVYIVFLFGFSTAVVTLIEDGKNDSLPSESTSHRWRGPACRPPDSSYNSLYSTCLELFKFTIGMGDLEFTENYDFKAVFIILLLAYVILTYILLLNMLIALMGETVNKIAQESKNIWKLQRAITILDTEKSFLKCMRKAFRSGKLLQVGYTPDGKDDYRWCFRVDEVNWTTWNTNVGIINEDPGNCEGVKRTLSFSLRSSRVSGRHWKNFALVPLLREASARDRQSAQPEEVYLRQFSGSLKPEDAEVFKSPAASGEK
In short: (§5)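 HEK293 cells grown in DMEM with 10% human serum at 37 °C/10% CO2 and transfected with the TRPV channel. Cells were loaded with 4 µM Fura-2 AM for 30 min at 37 °C and perfused with Krebs buffer (1.5 mM CaCl2, pH 7.4). Read-out is single-cell 340/380 nm fura-2 ratio imaging against nontransfected cells.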

[14] = target: T1, Transient receptor potential cation channel subfamily V member 2 (Homo sapiens) (UniProt Q9Y5S1); experiment: Activation of TRPV2 expressed in HEK293 cells assessed as increase in intracellular calcium concentration; format: cell-based; in short: as §5
T1 sequence (whole entry): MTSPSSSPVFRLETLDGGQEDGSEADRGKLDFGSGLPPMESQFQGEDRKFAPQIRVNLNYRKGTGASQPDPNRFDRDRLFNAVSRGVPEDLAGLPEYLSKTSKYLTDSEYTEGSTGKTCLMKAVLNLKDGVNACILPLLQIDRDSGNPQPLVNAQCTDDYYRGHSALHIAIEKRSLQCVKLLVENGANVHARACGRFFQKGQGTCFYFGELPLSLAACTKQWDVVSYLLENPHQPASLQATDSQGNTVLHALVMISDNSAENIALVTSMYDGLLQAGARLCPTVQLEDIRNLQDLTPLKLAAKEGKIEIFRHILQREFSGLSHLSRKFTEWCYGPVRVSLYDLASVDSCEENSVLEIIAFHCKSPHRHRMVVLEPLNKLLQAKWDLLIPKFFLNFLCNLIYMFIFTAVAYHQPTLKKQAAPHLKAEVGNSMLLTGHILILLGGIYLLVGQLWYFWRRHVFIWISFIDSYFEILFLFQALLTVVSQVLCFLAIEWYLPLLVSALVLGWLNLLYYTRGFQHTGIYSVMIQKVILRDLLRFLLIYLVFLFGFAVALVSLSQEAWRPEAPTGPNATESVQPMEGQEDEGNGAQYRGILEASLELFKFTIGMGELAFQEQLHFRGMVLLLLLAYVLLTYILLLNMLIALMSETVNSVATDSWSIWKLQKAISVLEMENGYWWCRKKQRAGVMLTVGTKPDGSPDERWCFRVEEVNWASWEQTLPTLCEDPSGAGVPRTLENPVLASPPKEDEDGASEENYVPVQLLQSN

[15] = target: T2, Transient receptor potential cation channel subfamily V member 3 (Homo sapiens) (UniProt Q8NET8); experiment: Activation of TRPV3 expressed in HEK293 cells assessed as increase in intracellular calcium concentration; format: cell-based; in short: as §5
T2 sequence (whole entry): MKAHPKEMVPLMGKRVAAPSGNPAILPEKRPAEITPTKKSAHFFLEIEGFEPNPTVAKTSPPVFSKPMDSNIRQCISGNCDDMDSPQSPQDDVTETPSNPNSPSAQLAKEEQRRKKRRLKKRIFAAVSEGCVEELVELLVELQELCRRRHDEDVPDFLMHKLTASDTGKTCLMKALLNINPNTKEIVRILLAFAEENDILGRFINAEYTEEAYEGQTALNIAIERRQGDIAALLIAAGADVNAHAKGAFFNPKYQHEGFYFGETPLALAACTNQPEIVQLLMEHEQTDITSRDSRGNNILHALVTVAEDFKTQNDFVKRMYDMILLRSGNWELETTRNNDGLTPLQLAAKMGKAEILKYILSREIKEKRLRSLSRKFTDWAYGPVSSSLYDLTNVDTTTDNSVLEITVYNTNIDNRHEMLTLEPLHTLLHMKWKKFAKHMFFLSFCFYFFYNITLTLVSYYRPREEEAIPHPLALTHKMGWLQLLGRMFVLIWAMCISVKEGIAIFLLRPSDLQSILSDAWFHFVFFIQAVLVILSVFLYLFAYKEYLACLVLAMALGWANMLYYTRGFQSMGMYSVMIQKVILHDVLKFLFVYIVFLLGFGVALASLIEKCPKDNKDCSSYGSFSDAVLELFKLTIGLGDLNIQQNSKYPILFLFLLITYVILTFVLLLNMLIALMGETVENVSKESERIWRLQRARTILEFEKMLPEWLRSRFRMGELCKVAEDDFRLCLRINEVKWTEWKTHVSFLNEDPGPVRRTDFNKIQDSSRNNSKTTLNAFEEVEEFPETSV

[16] = target: Transient receptor potential cation channel subfamily V member 4 (Mus musculus) (UniProt Q9EPK8); experiment: Agonist activity at mouse wild type TRPV4 expressed in HEK293 cells assessed as increase in intracellular calcium measured by fura-2 fluorescence ratio; format: functional, cell-based
In short: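 Mouse TRPV4 (pCAGGS/Ires-GFP) transiently transfected into HEK293 cells, incubated overnight, then seeded on poly-L-lysine coverslips. GFP-positive cells loaded with 4 µM Fura-2 AM for 30 min at 37 °C and perfused with Krebs (pH 7.4). ΔFura-2 ratio taken as (Rt−R0)/R0 at the maximal response. EC50 from a Hill fit over >15 cells from three transfections, mean ± SEM.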

[17] = tested on: Transient receptor potential cation channel subfamily V member 4 (Mus musculus), Q9EPK8 [Y556A]; experiment: Agonist activity at mouse TRPV4 Y556A mutant expressed in HEK293 cells assessed as increase in intracellular calcium measured by fura-2 fluorescence ratio; format: functional, cell-based
Chain of Transient receptor potential cation channel subfamily V member 4 (Mus musculus), Q9EPK8 [Y556A] (Q9EPK8 whole entry Y556A): as the sequence (Q9EPK8 whole entry, the tested form may be a part) above, with Y556A counted along it
In short: (§6)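 HEK293 cells transiently transfected with W586A or Y556A mouse TRPV4 mutants alongside wild type. Dose-response by single-cell fura-2 Ca2+ imaging, read as ΔFura-2 ratio. More than 15 cells per point from three independent transfections. Hill fit used, significance set at p < 0.05.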

[18] = tested on: Transient receptor potential cation channel subfamily V member 4 (Mus musculus), Q9EPK8 [W586A]; experiment: Agonist activity at mouse TRPV4 W586A mutant expressed in HEK293 cells assessed as increase in intracellular calcium measured by fura-2 fluorescence ratio; format: functional, cell-based; in short: as §6
Chain of Transient receptor potential cation channel subfamily V member 4 (Mus musculus), Q9EPK8 [W586A] (Q9EPK8 whole entry W586A): as the sequence (Q9EPK8 whole entry, the tested form may be a part) above, with W586A counted along it

[19] = target: Transient receptor potential cation channel subfamily V member 4 (Mus musculus) (UniProt Q9EPK8); experiment: Activation of mouse wild type TRPV4 expressed in HEK293 cells assessed as increase in intracellular calcium concentration at 500 nM
[20] = target: Transient receptor potential cation channel subfamily V member 4 (Mus musculus) (UniProt Q9EPK8); experiment: Activation of mouse wild type TRPV4 expressed in HEK293 cells assessed as increase in intracellular calcium concentration at 500 nM in presence of TRP antagonist ruthenium red

Compound | EC50 [1] [nM] | EC50 [2] [nM] | EC50 [3] [nM] | EC50 [4] [nM] | also measured
CC(=O)O[C@@H]1[C@@H](C)[C@@]2(O)[C@@H](C=C(CO)C[C@@]3(O)C(=O)C(C)=C[C@@H]23)[C@@H]2C(C)(C)[C@]12OC(C)=O | > 50000 |  |  |  | 
CCCCCCCCCC(=O)O[C@@H]1[C@@H](C)[C@@]2(O)[C@@H](C=C(CO)C[C@@]3(O)C(=O)C(C)=C[C@@H]23)[C@@H]2C(C)(C)[C@]12OC(=O)CCCCCCCCC | 370 | 6300 | 320 | > 6000 | Activity (HEK293 [5]): Active
CCCCCCCCCCCCCC(=O)O[C@@H]1[C@@H](C)[C@@]2(O)[C@@H](C=C(CO)C[C@@]3(O)C(=O)C(C)=C[C@@H]23)[C@@H]2C(C)(C)[C@]12OC(=O)CCCCCCCCCCCCC | 2830 |  |  |  | 
CCCCCCCCC(=O)O[C@@H]1[C@@H](C)[C@@]2(O)[C@@H](C=C(CO)C[C@@]3(O)C(=O)C(C)=C[C@@H]23)[C@@H]2C(C)(C)[C@]12OC(=O)CCCCCCCC | > 50000 |  |  |  | 
CCCC(=O)O[C@@H]1[C@@H](C)[C@@]2(O)[C@@H](C=C(CO)C[C@]3(O)C(=O)C(C)=C[C@@H]23)[C@@H]2C(C)(C)[C@]12OC(=O)CCC | 22500 |  |  |  | 
CCCCCC(=O)O[C@@H]1[C@@H](C)[C@@]2(O)[C@@H](C=C(CO)C[C@@]3(O)C(=O)C(C)=C[C@@H]23)[C@@H]2C(C)(C)[C@]12OC(=O)CCCCC | 70 | 2790 | 360 | 2840 | Activity [6]: Dose-dependent effect; Activity (HEK293 [7]): inactive; Activity [8]: inactive; Activity [9]: 354; Activity [10]: 806
CCCCCCCCCC(=O)O[C@@H]1[C@@H](C)[C@]2(O)[C@@H]3C4C([C@H]2[C@@H]2C(C)(C)[C@]12OC(=O)CCCCCCCCC)C1(CO)C[C@H]3C(=O)C41C (stereo partly drawn) | 175 | 9360 | 240 | 3640 | Activity [11]: Active; Activity (HEK293 [12]): Active; Activity [13]: inactive; Activity [14]: inactive; Activity [15]: inactive; Activity [9]: 505; Activity [10]: 635; Activity [16]: Active; Activity [17]: Active; Activity [18]: Active; Activity [19]: Active; Activity [20]: inactive
CCCCCCCCCC(=O)O[C@@]12[C@H](O)[C@@H](C)[C@@]3(O)[C@@H](C=C(CO)C[C@@]4(O)C(=O)C(C)=C[C@@H]34)[C@@H]1C2(C)C | 450 |  |  |  | Activity (HEK293 [5]): Active
CCCCCCCC(=O)O[C@@H]1[C@@H](C)[C@@]2(O)[C@@H](C=C(CO)C[C@@]3(O)C(=O)C(C)=C[C@@H]23)[C@@H]2C(C)(C)[C@]12OC(=O)CCCCCCC | > 50000 |  |  |  | 
CCCCCCCCCC(=O)O[C@@H]1[C@@H](C)[C@]2(O)[C@@H]3C=C(C)C(=O)[C@@H]3CC(CO)=C[C@H]2[C@@H]2C(C)(C)[C@]12OC(=O)CCCCCCCCC | > 50000 |  |  |  | 
